Calls of active or inactive are those of the source.
Legend:
Mus musculus [1] = assay: Activation of iNKT cells in C57BL/6 mouse assessed as intracellular cytokine expression at 5 or 10 ug, ip by FACS analysis; type: functional, organism-based
Procedure, shortened: (§1)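 Lipid given intraperitoneally to NOD or C57Bl/6 mice in PBS with […] Tween-20 (200 μg/mL). iNKT cell frequency and intracellular cytokine expression read by flow cytometry (FACS).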

iNKT [2] = assay: Induction of cytokine expression in C57BL/6 mouse iNKT cells at 100 ng/mL after 24 hrs by intracellular staining for IFN-gamma; type: functional, cell-based
Procedure, shortened: (§2)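 Splenocytes from NOD or C57Bl/6 mice, CFSE-labeled and stimulated in vitro with the glycolipid. Cytokine induction measured by intracellular IFNγ staining at 24 and 48 h.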

iNKT [3] = assay: Induction of cytokine expression in C57BL/6 mouse iNKT cells at 100 ng/mL after 48 hrs by intracellular staining for IFN-gamma; type: functional, cell-based; procedure, shortened: as §2
iNKT [4] = assay: Induction of cytokine expression in C57BL/6 mouse iNKT cells at 200 ng/mL after 24 hrs by intracellular staining for IFN-gamma; type: functional, cell-based; procedure, shortened: as §2
iNKT [5] = assay: Induction of cytokine expression in C57BL/6 mouse iNKT cells at 200 ng/mL after 48 hrs by intracellular staining for IFN-gamma; type: functional, cell-based; procedure, shortened: as §2
iNKT [6] = assay: Induction of cell proliferation in C57BL/6 mouse iNKT cells at 100 ng/mL after 24 hrs by CFSE dilution; type: functional, cell-based
Procedure, shortened: (§3)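 Splenocytes isolated from NOD or C57Bl/6 mice, labeled with CFSE and stimulated with the glycolipid in vitro. Proliferation read as CFSE dilution at 24 and 48 h.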

iNKT [7] = assay: Induction of cell proliferation in C57BL/6 mouse iNKT cells at 100 ng/mL after 48 hrs by CFSE dilution; type: functional, cell-based; procedure, shortened: as §3
iNKT [8] = assay: Induction of cell proliferation in C57BL/6 mouse iNKT cells at 200 ng/mL after 24 hrs by CFSE dilution; type: functional, cell-based; procedure, shortened: as §3
iNKT [9] = assay: Induction of cell proliferation in C57BL/6 mouse iNKT cells at 200 ng/mL after 48 hrs by CFSE dilution; type: functional, cell-based; procedure, shortened: as §3
Mus musculus [10] = assay: Activation of iNKT cells in NOD mouse assessed as intracellular cytokine expression at 5 or 10 ug, ip by FACS analysis; type: functional, organism-based; procedure, shortened: as §1
Mus musculus [11] = assay: Activation of iNKT cells in C57BL/6 mouse assessed as cell frequency at 5 or 10 ug, ip by FACS analysis; type: functional, organism-based; procedure, shortened: as §1
Mus musculus [12] = assay: Activation of iNKT cells in NOD mouse assessed as cell frequency at 5 or 10 ug, ip by FACS analysis; type: functional, organism-based; procedure, shortened: as §1
iNKT [13] = assay: Induction of cytokine expression in NOD mouse iNKT cells at 100 ng/mL after 24 hrs by intracellular staining for IFN-gamma; type: functional, cell-based; procedure, shortened: as §2
iNKT [14] = assay: Induction of cytokine expression in NOD mouse iNKT cells at 100 ng/mL after 48 hrs by intracellular staining for IFN-gamma; type: functional, cell-based; procedure, shortened: as §2
iNKT [15] = assay: Induction of cytokine expression in NOD mouse iNKT cells at 200 ng/mL after 24 hrs by intracellular staining for IFN-gamma; type: functional, cell-based; procedure, shortened: as §2
iNKT [16] = assay: Induction of cytokine expression in NOD mouse iNKT cells at 200 ng/mL after 48 hrs by intracellular staining for IFN-gamma; type: functional, cell-based; procedure, shortened: as §2
iNKT [17] = assay: Induction of cell proliferation in NOD mouse iNKT cells at 100 ng/mL after 24 hrs by CFSE dilution; type: functional, cell-based; procedure, shortened: as §3
iNKT [18] = assay: Induction of cell proliferation in NOD mouse iNKT cells at 100 ng/mL after 48 hrs by CFSE dilution; type: functional, cell-based; procedure, shortened: as §3
iNKT [19] = assay: Induction of cell proliferation in NOD mouse iNKT cells at 200 ng/mL after 24 hrs by CFSE dilution; type: functional, cell-based; procedure, shortened: as §3
iNKT [20] = assay: Induction of cell proliferation in NOD mouse iNKT cells at 200 ng/mL after 48 hrs by CFSE dilution; type: functional, cell-based; procedure, shortened: as §3

Measured: Activity

CCCCCCCCCCCCCCCCCCCCCCCCCC(=O)N[C@@H](CS[C@H]1O[C@H](CO)[C@H](O)[C@H](O)[C@H]1O)[C@H](O)[C@H](O)CCCCCCCCCCCCCC
inactive: all assays above

From ChEMBL document CHEMBL1152188, “Alpha-S-GalCer: synthesis and evaluation for iNKT cell stimulation” (Bioorg Med Chem Lett, 2008)
